According to ChEMBL document CHEMBL1132449, “Pyrroloquinoxaline derivatives as high-affinity and selective 5-HT(3) receptor agonists: synthesis, further structure-activity relationships, and biological studies” (J Med Chem, 1999):

Key:
NG108-15 [1] = experiment: The compound was tested for efficacy against 5-Hydroxytryptamine 3 receptor by measuring [14C]guanidinium uptake on NG108-15 cells; A= agonist; assay type: functional, cell-based; settings: filed as agonist
Outline: (§1)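 NG108-15 cells, grown 2 days, were washed in HEPES saline pH 7.4. They were exposed 10 min at 37 °C to buffer (135 mM NaCl, 10 mM guanidinium) with […] [14C]guanidinium, 1 mM 5-HT, […] and/or 8 drug concentrations. Cells were washed in ice-cold choline buffer, dissolved in NaOH and counted by scintillation. Assays run in triplicate.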

[2] = target: T1, Serotonin 3 (5-HT3) receptor (Rattus norvegicus, UniProt P35563+Q9JJ16); experiment: Binding affinity against 5-hydroxytryptamine 3 (5-HT3) receptor from rat cortical homogenate using [3H]zacopride as radioligand
T1 sequence (P35563 whole entry): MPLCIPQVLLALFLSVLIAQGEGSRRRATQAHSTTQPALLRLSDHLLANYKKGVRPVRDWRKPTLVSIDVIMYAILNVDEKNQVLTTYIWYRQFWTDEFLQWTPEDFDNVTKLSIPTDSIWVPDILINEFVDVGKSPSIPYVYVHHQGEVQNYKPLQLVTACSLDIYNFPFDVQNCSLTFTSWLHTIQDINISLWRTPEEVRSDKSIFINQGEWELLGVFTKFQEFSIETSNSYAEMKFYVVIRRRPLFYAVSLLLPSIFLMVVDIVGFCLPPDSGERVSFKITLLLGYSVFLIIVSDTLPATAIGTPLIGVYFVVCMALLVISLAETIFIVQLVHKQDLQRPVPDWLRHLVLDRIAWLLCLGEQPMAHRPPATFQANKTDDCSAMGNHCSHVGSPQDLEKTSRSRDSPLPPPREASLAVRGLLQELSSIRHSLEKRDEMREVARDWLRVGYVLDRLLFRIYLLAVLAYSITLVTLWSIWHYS
T1 sequence (Q9JJ16 whole entry): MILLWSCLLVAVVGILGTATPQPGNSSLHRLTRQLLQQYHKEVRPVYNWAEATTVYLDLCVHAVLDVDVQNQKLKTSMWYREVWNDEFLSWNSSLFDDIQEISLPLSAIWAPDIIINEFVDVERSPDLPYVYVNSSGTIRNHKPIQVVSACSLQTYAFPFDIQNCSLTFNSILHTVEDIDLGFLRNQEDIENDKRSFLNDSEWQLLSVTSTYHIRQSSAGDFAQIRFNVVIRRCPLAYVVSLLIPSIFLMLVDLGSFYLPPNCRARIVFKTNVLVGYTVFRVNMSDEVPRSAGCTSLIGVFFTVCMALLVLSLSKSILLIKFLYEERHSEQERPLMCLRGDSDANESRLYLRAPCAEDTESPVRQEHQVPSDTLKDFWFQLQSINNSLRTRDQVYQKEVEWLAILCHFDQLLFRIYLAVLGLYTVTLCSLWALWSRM
Outline: (§2)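 Male rat cortices, stored at -80 °C, were homogenized in ice-cold 25 mM Tris HCl pH 7.4 and spun at 50000g. Membranes were preincubated 10 min at 37 °C, washed, and resuspended with 10 µM pargyline (10 mg tissue/sample). They were incubated with 0.4 nM (final) [3H]zacopride for 30 min at 25 °C, filtered through PEI-treated GF/B and counted. IC50 came from dose-inhibition curves, mean ± SEM of three determinations.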

[3] = target: Serotonin 3 (5-HT3) receptor; experiment: Effective concentration against 5-Hydroxytryptamine 3 receptor by measuring [14C]guanidinium uptake on NG108-15 cells.; assay type: functional, cell-based
[4] = target: T1, Serotonin 3 (5-HT3) receptor; experiment: The compound was tested for binding affinity against 5-hydroxytryptamine 3 receptor from rat cortical homogenate using [3H]zacopride as radioligand; not active; outline: as §2
[5] = target: T1, Serotonin 3 (5-HT3) receptor; experiment: The compound was tested for binding affinity against 5-hydroxytryptamine 3 receptor from NG108-15 cells using [3H]zacopride as radioligand; assay type: cell-based
Outline: (§3)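 NG108-15 cells were grown in DMEM with 10% inactivated FCS plus HAT at 37 °C, 10% CO2, harvested by shaking and pelleted. About 420 000 cells/sample in 50 mM Tris HCl pH 7.5 with 25 mM NaCl were incubated with 0.4 nM (final) [3H]zacopride for 60 min at 25 °C, then filtered and counted. IC50 is mean ± SEM of three determinations.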

[6] = target: T2, 5-hydroxytryptamine receptor 2A (Rattus norvegicus, UniProt P14842); experiment: The compound was tested for the binding affinity against 5-hydroxytryptamine 2A receptor using [3H]ketanserin as radioligand.
[7] = target: T1, Serotonin 3 (5-HT3) receptor; experiment: The compound was tested for the binding affinity against 5-hydroxytryptamine 3 receptor using [3H]zacopride as radioligand.; assay type: protein-complex assay
[8] = target: T3, 5-hydroxytryptamine receptor 1B (Rattus norvegicus, UniProt P28564); experiment: The compound was tested for the binding affinity against 5-hydroxytryptamine 1B receptor using [3H]5-HT as radioligand.
[9] = The compound was tested for brain to plasma partition in rat.; assay type: ADME, organism-based; settings: brain and plasma, read-out: AUC ratio
Outline: (§4)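 Male CD-COBS rats (175-200 g) received hydrochloride salts in saline i.v. at 5 mg/kg and were killed 60, 120 and 180 min after dosing. Plasma and brain levels were measured by HPLC-UV (254 nm) after liquid-liquid or solid-phase extraction with an internal standard. The ratio is brain-to-plasma AUC_t, 2-3 rats per point.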

[10] = target: T4, 5-hydroxytryptamine receptor 2C (Rattus norvegicus, UniProt P08909); experiment: The compound was tested for the binding affinity against 5-hydroxytryptamine 2C receptor using [3H]Mesulergine as radioligand.
T4 sequence (P08909 whole entry): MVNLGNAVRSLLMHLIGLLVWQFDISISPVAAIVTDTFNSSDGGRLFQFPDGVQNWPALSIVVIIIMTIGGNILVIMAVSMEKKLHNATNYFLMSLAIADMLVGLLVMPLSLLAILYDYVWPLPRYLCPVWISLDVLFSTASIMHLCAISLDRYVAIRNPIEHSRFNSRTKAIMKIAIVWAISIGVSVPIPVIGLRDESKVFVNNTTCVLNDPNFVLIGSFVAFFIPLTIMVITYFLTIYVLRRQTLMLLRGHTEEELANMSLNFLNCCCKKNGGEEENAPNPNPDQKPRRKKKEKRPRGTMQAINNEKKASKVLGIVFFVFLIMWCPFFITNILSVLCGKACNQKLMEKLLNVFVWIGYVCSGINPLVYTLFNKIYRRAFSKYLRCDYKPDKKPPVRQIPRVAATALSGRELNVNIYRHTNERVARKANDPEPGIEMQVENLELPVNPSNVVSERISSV

NG108-15 [11] = experiment: The compound was tested for efficacy against 5-Hydroxytryptamine 3 receptor by measuring [14C]guanidinium uptake on NG108-15 cells.; A = Agonist; assay type: functional, cell-based; settings: filed as agonist; outline: as §1
[12] = target: T5, 5-hydroxytryptamine receptor 4 (Cavia porcellus, UniProt O70528); experiment: The compound was tested for the binding affinity against 5-hydroxytryptamine 4 receptor using [3H]GR-113808 as radioligand.
[13] = target: T6, 5-hydroxytryptamine receptor 1A (Rattus norvegicus, UniProt P19327); experiment: The compound was tested for the binding affinity against 5-hydroxytryptamine 1A receptor using [3H]8-OH-DPAT as radioligand.
T6 sequence (P19327 whole entry): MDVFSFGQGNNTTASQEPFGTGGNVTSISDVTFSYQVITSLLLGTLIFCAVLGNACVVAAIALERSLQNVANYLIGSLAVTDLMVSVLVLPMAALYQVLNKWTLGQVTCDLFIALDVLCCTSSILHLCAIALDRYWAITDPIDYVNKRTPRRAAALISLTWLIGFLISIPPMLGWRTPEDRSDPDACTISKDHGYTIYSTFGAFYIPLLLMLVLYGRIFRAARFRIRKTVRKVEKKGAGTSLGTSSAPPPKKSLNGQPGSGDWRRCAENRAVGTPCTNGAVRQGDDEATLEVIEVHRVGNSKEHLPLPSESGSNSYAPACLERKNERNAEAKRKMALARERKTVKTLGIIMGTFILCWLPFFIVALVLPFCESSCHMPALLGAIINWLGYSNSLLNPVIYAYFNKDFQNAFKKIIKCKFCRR

NG108-15 [14] = experiment: The compound was tested for efficacy against 5-Hydroxytryptamine 3 receptor by measuring [14C]guanidinium uptake on NG108-15 cells.; PA=Partial agonist; assay type: functional, cell-based; settings: filed as partial agonist; outline: as §1
[15] = target: T3, 5-hydroxytryptamine receptor 1B; experiment: The compound was tested for the binding affinity against 5-hydroxytryptamine 1B receptor using [3H]5-HT as radioligand
[16] = target: T1, Serotonin 3 (5-HT3) receptor; experiment: The compound was tested for binding affinity against 5-hydroxytryptamine 3 receptor from NG108-15 cells (using [3H]zacopride as radioligand); assay type: cell-based; outline: as §3
NG108-15 [17] = experiment: The compound was tested for efficacy against 5-Hydroxytryptamine 3 receptor by measuring [14C]guanidinium uptake on NG108-15 cells; PA=Partial agonist; assay type: functional, cell-based; settings: filed as partial agonist; outline: as §1
[18] = target: T2, 5-hydroxytryptamine receptor 2A; experiment: The compound was tested for the binding affinity against 5-hydroxytryptamine 2A receptor using [3H]ketanserin as radioligand
[19] = target: T4, 5-hydroxytryptamine receptor 2C; experiment: The compound was tested for the binding affinity against 5-hydroxytryptamine 2C receptor using [3H]mesulergine as radioligand
[20] = target: T1, Serotonin 3 (5-HT3) receptor; experiment: The compound was tested for the binding affinity against 5-hydroxytryptamine 3 receptor using [3H]zacopride as radioligand; assay type: protein-complex assay
[21] = target: T5, 5-hydroxytryptamine receptor 4; experiment: The compound was tested for the binding affinity against 5-hydroxytryptamine 4 receptor using [3H]GR-113808 as radioligand
Outline: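 Male guinea pig striatal membranes, washed and preincubated at 37 °C, were incubated with 0.1 nM (final) [3H]GR113808 for 30 min at 37 °C.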

[22] = The compound was tested for brain to plasma partition in rat; assay type: ADME, organism-based; settings: brain and plasma, read-out: AUC ratio; outline: as §4

T5 sequence (O70528 whole entry): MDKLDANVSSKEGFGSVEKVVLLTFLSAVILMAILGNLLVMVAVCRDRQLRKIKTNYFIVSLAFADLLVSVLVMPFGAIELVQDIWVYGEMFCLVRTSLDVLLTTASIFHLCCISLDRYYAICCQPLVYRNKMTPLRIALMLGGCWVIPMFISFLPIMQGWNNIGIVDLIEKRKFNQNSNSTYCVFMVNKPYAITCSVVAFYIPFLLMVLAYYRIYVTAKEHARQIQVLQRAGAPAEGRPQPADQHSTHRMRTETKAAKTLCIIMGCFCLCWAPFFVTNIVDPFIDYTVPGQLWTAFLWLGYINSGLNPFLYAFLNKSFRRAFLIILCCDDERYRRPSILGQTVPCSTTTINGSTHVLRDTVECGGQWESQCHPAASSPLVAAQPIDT
T3 sequence (P28564 whole entry): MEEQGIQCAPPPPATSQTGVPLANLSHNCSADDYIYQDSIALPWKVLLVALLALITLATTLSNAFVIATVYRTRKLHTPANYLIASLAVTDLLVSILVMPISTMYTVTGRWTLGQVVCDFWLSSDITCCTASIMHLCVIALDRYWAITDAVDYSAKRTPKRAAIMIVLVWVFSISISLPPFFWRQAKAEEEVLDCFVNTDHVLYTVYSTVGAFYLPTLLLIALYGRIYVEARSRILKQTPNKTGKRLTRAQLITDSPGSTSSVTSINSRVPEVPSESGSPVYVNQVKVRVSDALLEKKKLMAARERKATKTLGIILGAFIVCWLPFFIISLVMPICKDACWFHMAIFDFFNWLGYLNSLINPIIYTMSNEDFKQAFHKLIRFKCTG
T2 sequence (P14842 whole entry): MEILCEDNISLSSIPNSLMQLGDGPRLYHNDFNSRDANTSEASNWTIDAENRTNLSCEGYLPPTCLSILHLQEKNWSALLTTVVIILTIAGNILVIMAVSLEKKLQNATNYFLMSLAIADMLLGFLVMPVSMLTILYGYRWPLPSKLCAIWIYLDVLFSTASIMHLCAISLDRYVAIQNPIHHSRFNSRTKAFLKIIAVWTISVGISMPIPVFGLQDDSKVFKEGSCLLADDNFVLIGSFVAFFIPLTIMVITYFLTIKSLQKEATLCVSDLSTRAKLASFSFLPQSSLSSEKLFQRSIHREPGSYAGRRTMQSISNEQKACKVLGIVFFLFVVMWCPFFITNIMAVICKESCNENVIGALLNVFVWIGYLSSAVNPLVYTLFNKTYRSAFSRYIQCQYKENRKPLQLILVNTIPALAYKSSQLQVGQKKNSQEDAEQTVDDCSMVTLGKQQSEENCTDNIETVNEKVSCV

| IC50 [2] [nM] | EC50 [3] [nM] | Ki [6] [nM] | Ki [7] [nM] | Ki [8] [nM] | Ki [10] [nM] | Ki [12] [nM] | Ki [13] [nM] | Compound | also measured |
| --- | --- | --- | --- | --- | --- | --- | --- | --- | --- |
| 18 | 14 | – | – | – | – | – | – | Cc1ccc2c(c1)nc(N1CCN(C)CC1)c1cccn12 | Efficacy (NG108-15 [1]): Agonist |
| – | – | – | – | – | – | – | – | c1ccc(N2CCN(c3nc4ncccc4n4cccc34)CC2)cc1 | IC50 [4]: Not Active |
| 0.79 | 3.8 | 501 | 0.794 | 398 | > 10000 | > 10000 | – | Cc1cccc2nc(N3CCN(C)CC3)c3cccn3c12 | IC50 [5]: 0.26 nM; Kp [9]: 9.5; Efficacy (NG108-15 [11]): Agonist |
| 1.13 | 9.5 | 1000 | 1 | 251 | 1000 | > 10000 | > 10000 | Cc1cccc2nc(N3CCNCC3)c3cccn3c12 | Efficacy (NG108-15 [14]): Partial agonist |
| – | 1.7 | – | – | – | – | – | 25.1 | CN1CCN(c2nc3ncccc3n3cccc23)CC1 | Ki [15]: 25.1 nM; IC50 [16]: 9.3 nM; Efficacy (NG108-15 [17]): Partial agonist; Ki [18]: > 10000 nM; Ki [19]: 794 nM; Ki [20]: 2.51 nM; Ki [21]: > 10000 nM; Kp [22]: 4.9 |
